The source made the active and inactive calls. The rule behind the calls is not given here.
Tests used:
[1] = system: HCT-116; assay: Antitumor activity against human HCT116 cells xenografted in athymic nude rat assessed as tumor growth inhibition at 10 mg/kg, iv administered every other day from day 10 post tumor-injection for 3 weeks relative to vehicle treated control; format: functional; details: read-out: TGI
Summary of the method: (§1)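 Subcutaneous flank HCT-116 xenografts in nude rats; at Day 1 groups of 10 with mean tumor 301-306 mm³. Tail-vein iv in TPPW (2% Tween-80, 5% propylene glycol, 10% PG-400, 83% water) at 10 mL/kg, weight-adjusted: days 1,3,5,8,10,12,15,17,19 or days 1-4, 8-11, 15-18. Irinotecan control 100 mg/kg ip weekly ×3.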

[2] = Volume of distribution in Nu/Nu rat at 50 mg/kg, iv administered using TPPW as vehicle; format: ADME, organism-based; parameters: dose 50 mg/kg, route intravenous; details: in vivo
Summary of the method: (§2)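 Plasma from K3 EDTA blood at 5, 15, 30 min, 1, 2, 4, 6, 24 h; acetonitrile extraction with internal standard, LC-MS/MS on C8 column, 5-95% ACN gradient with 0.05% formic acid.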

[3] = system: HCT-116; assay: Antitumor activity against human HCT116 cells xenografted in athymic nude rat assessed as tumor growth inhibition at 2.5 mg/kg, iv administered QD for 4 days per week followed by 3 days off per week for 3 weeks; format: functional, organism-based; parameters: dose 2.5 mg/kg; summary of the method: as §1
[4] = Clearance in athymic Nu/Nu rat at 15 mg/kg, iv administered using TPPW as vehicle; format: ADME, organism-based; parameters: dose 15 mg/kg, route intravenous; details: in vivo; summary of the method: as §2
[5] = AUC (0 to infinity) in Nu/Nu rat at 5 mg/kg, iv administered using TPPW as vehicle; format: ADME, organism-based; parameters: dose 5 mg/kg, route intravenous, time infinity; details: plasma; summary of the method: as §2
[6] = Half life in Nu/Nu rat at 5 mg/kg, iv administered using TPPW as vehicle; format: ADME, organism-based; parameters: dose 5 mg/kg, route intravenous; details: in vivo; summary of the method: as §2
[7] = Protein binding in plasma; format: ADME, cell-free; details: read-out: PPB
[8] = system: HCT-116; assay: Antitumor activity against human HCT116 cells xenografted in athymic nude rat assessed as tumor growth inhibition at 5 mg/kg, iv administered QD for 4 days per week followed by 3 days off per week for 3 weeks; format: functional, organism-based; parameters: dose 5 mg/kg; summary of the method: as §1
[9] = system: HCT-116; assay: Antitumor activity against human HCT116 cells xenografted in athymic nude rat assessed as tumor stasis at 20 mg/kg, iv administered every other day from day 10 post tumor-injection for 3 weeks […]; format: functional, organism-based; parameters: dose 20 mg/kg
Summary of the method: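 HCT-116 flank xenografts in nude rats, groups of 10 at mean 301-306 mm³; iv tail-vein dosing in TPPW at 10 mL/kg on days 1,3,5,8,10,12,15,17,19; tumors followed after dosing stopped, study ending day 42 or day 60.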

[10] = system: HCT-116; assay: Antitumor activity against human HCT116 cells xenografted in athymic nude rat assessed as tumor growth inhibition at 20 mg/kg, iv administered every other day from day 10 post tumor-injection for 3 weeks relative to vehicle treated control; format: functional; details: read-out: TGI; summary of the method: as §1
[11] = Clearance in Sprague-Dawley rat at 1 mg/kg, iv administered using PEG400/water as vehicle; format: ADME, organism-based; parameters: dose 1 mg/kg, route intravenous; details: in vivo
Summary of the method: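 SD rats fasted overnight, given 1 mg/kg iv in PEG400/water (3:1, v/v); three per arm. Blood into K3 EDTA at 5, 15, 30 min, 1, 2, 4, 6, 24 h, spun at 4 °C; plasma extracted with six volumes acetonitrile plus internal standard and quantified by LC-MS/MS (C8 column, formic acid/ACN gradient).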

Cc1cc(Nc2nc(Sc3ccc(NC(=O)CN4CC[C@@H](C(=O)N5CCC(F)(F)C5)C4)cc3)nn3cccc23)n[nH]1
inhibition in vivo at 10 mg/kg [1]: 60%
Vd [2]: 0.62 L/kg
TGI [3]: Active
clearance [4]: 12.5 mL/min/kg
AUC(0-inf) [5]: 7.7 µM·h
half-life [6]: 1.1 h
fraction unbound [7]: 0.01
TGI [8]: Active
Activity [9]: Active
inhibition in vivo at 20 mg/kg [10]: 85%
clearance [11]: 21.1 mL/min/kg

— ChEMBL document CHEMBL2163334, “Discovery of highly potent and selective pan-Aurora kinase inhibitors with enhanced in vivo antitumor therapeutic index” (J Med Chem, 2012)
